In ChEMBL document CHEMBL2384952, “Synthesis, antifungal and cytotoxic activities of 2-aryl-3-((piperidin-1-yl)ethyl)thiazolidinones” (Eur J Med Chem, 2013):
In brackets after ≈: the same amount, converted by molar mass.

How the values were obtained:
Vero [1] = experiment: Cytotoxicity against African green monkey Vero cells at 12.3 ug/mL by neutral red dye uptake assay relative to control; assay type: cell-based; conditions: chlorocebus sabaeus
Procedure, shortened: (§1)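 Vero cells (over 99% viable by trypan blue exclusion) were exposed to serial compound dilutions in E-MEM, with fresh E-MEM as negative control, for 72 h at 37 °C, 5% CO2. Cells were then given 3.3 mg/L neutral red for 2 h, and the dye was extracted with 50% ethanol/1% acetic acid. A540 was read, and viability was calculated as treated/control absorbance × 100.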

Vero [2] = experiment: Cytotoxicity against African green monkey Vero cells at 25 ug/mL by neutral red dye uptake assay relative to control; assay type: cell-based; conditions: chlorocebus sabaeus; procedure, shortened: as §1
Vero [3] = experiment: Cytotoxicity against African green monkey Vero cells at 49 ug/mL by neutral red dye uptake assay relative to control; assay type: cell-based; conditions: chlorocebus sabaeus; procedure, shortened: as §1
Vero [4] = experiment: Cytotoxicity against African green monkey Vero cells at 98 ug/mL by neutral red dye uptake assay relative to control; assay type: cell-based; conditions: chlorocebus sabaeus; procedure, shortened: as §1
Vero [5] = experiment: Cytotoxicity against African green monkey Vero cells at 197 ug/mL by neutral red dye uptake assay relative to control; assay type: cell-based; conditions: chlorocebus sabaeus; procedure, shortened: as §1
Vero [6] = experiment: Cytotoxicity against African green monkey Vero cells at 394 ug/mL by neutral red dye uptake assay relative to control; assay type: cell-based; conditions: chlorocebus sabaeus; procedure, shortened: as §1
Vero [7] = experiment: Cytotoxicity against African green monkey Vero cells at 787 ug/mL by neutral red dye uptake assay relative to control; assay type: cell-based; conditions: chlorocebus sabaeus; procedure, shortened: as §1
Vero [8] = experiment: Cytotoxicity against African green monkey Vero cells at 1575 ug/mL by neutral red dye uptake assay relative to control; assay type: cell-based; conditions: chlorocebus sabaeus; procedure, shortened: as §1
Vero [9] = experiment: Cytotoxicity against African green monkey Vero cells at 3150 ug/mL by neutral red dye uptake assay relative to control; assay type: cell-based; conditions: chlorocebus sabaeus; procedure, shortened: as §1
Candida parapsilosis = experiment: Antifungal activity against Candida parapsilosis after 48 hrs by CLSI M27A3 broth microdilution method; assay type: functional; conditions: Lodderomyces parapsilosis
Procedure, shortened: (§2)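 Yeasts were kept on Sabouraud dextrose agar and subcultured at 35 °C for at least 2 days. They were suspended in saline to McFarland 0.5 and diluted in RPMI. Ten successive dilutions were made from a 1.6 mg/mL DMSO stock per CLSI broth microdilution, then incubated at 37 °C for 48 h. Growth was read visually against a growth-control well, and MIC is the lowest concentration inhibiting growth.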

Geotrichum = experiment: Antifungal activity against Geotrichum species after 48 hrs by CLSI M27A3 broth microdilution method; assay type: functional; procedure, shortened: as §2
Papiliotrema laurentii = experiment: Antifungal activity against Cryptococcus laurentii after 48 hrs by CLSI M27A3 broth microdilution method; assay type: functional; procedure, shortened: as §2
Rhodotorula = experiment: Antifungal activity against Rhodotorula species after 48 hrs by CLSI M27A3 broth microdilution method; assay type: functional; procedure, shortened: as §2
Candida albicans = experiment: Antifungal activity against Candida albicans after 48 hrs by CLSI M27A3 broth microdilution method; assay type: functional; procedure, shortened: as §2
Trichosporon asahii = experiment: Antifungal activity against Trichosporon asahii after 48 hrs by CLSI M27A3 broth microdilution method; assay type: functional; procedure, shortened: as §2
[10] = tested on: Meyerozyma guilliermondii; experiment: Antifungal activity against Candida guilliermondii after 48 hrs by CLSI M27A3 broth microdilution method; assay type: functional; procedure, shortened: as §2

| SMILES | Cell viability (Vero [1]) [%] | Cell viability (Vero [2]) [%] | Cell viability (Vero [3]) [%] | Cell viability (Vero [4]) [%] | Cell viability (Vero [5]) [%] | Cell viability (Vero [6]) [%] | MFC (Candida parapsilosis) [µg/mL] | MIC (Candida parapsilosis) [µg/mL] | MFC (Geotrichum) [µg/mL] | MIC (Geotrichum) [µg/mL] | MFC (Papiliotrema laurentii) [µg/mL] | MIC (Papiliotrema laurentii) [µg/mL] | MFC (Rhodotorula) [µg/mL] | MIC (Rhodotorula) [µg/mL] | MFC (Candida albicans) [µg/mL] | MIC (Candida albicans) [µg/mL] | MFC (Trichosporon asahii) [µg/mL] | MIC (Trichosporon asahii) [µg/mL] | MFC [10] [µg/mL] | MIC [10] [µg/mL] | other results |
| --- | --- | --- | --- | --- | --- | --- | --- | --- | --- | --- | --- | --- | --- | --- | --- | --- | --- | --- | --- | --- | --- |
| O=C1CSC(c2ccc([N+](=O)[O-])cc2)N1CCN1CCCCC1 (centres undefined) | 100 | 100 | 100 | 87 | 72 | 66 | 100 (≈ 298 µM) | 100 (≈ 298 µM) | 50 (≈ 149 µM) | 50 (≈ 149 µM) | 100 (≈ 298 µM) | 100 (≈ 298 µM) | 30 (≈ 89.4 µM) | 30 (≈ 89.4 µM) | 62 (≈ 185 µM) | 62 (≈ 185 µM) | 100 (≈ 298 µM) | 100 (≈ 298 µM) | 100 (≈ 298 µM) | 100 (≈ 298 µM) | Cell viability (Vero [7]): 21%; Cell viability (Vero [8]): 15%; Cell viability (Vero [9]): 10% |
| COc1ccc(C2SCC(=O)N2CCN2CCCCC2)cc1 (centres undefined) | 100 | 100 | 100 | 89 | 87 | 73 | 50 (≈ 156 µM) | 50 (≈ 156 µM) | > 400 | > 400 | 100 (≈ 312 µM) | 100 (≈ 312 µM) | 33.5 (≈ 105 µM) | 33.5 (≈ 105 µM) | 75 (≈ 234 µM) | 75 (≈ 234 µM) | > 400 | > 400 | 100 (≈ 312 µM) | 100 (≈ 312 µM) | Cell viability (Vero [7]): 33%; Cell viability (Vero [8]): 11%; Cell viability (Vero [9]): 11% |
| O=C1CSC(c2cccc(Cl)c2)N1CCN1CCCCC1 (centres undefined) | 100 | 100 | 100 | 100 | 77 | 45 | 100 (≈ 308 µM) | 100 (≈ 308 µM) | 50 (≈ 154 µM) | 50 (≈ 154 µM) | 100 (≈ 308 µM) | 100 (≈ 308 µM) | 25 (≈ 77 µM) | 25 (≈ 77 µM) | 62 (≈ 191 µM) | 62 (≈ 191 µM) | 100 (≈ 308 µM) | 100 (≈ 308 µM) | 100 (≈ 308 µM) | 100 (≈ 308 µM) | Cell viability (Vero [7]): 31%; Cell viability (Vero [8]): 20%; Cell viability (Vero [9]): 15% |
| O=C1CSC(c2ccc(Cl)cc2)N1CCN1CCCCC1 (centres undefined) | 90 | 84 | 84 | 74 | 68 | 28 | 100 (≈ 308 µM) | 100 (≈ 308 µM) | 50 (≈ 154 µM) | 50 (≈ 154 µM) | 100 (≈ 308 µM) | 100 (≈ 308 µM) | 50 (≈ 154 µM) | 50 (≈ 154 µM) | 62 (≈ 191 µM) | 62 (≈ 191 µM) | 50 (≈ 154 µM) | 50 (≈ 154 µM) | 100 (≈ 308 µM) | 100 (≈ 308 µM) | Cell viability (Vero [7]): 15%; Cell viability (Vero [8]): 13%; Cell viability (Vero [9]): 11% |
| O=C1CSC(c2ccccc2[N+](=O)[O-])N1CCN1CCCCC1 (centres undefined) | 100 | 100 | 100 | 100 | 100 | 100 | 50 (≈ 149 µM) | 50 (≈ 149 µM) | 25 (≈ 74.5 µM) | 25 (≈ 74.5 µM) | 100 (≈ 298 µM) | 100 (≈ 298 µM) | 25 (≈ 74.5 µM) | 25 (≈ 74.5 µM) | 55 (≈ 164 µM) | 55 (≈ 164 µM) | 100 (≈ 298 µM) | 100 (≈ 298 µM) | 25 (≈ 74.5 µM) | 25 (≈ 74.5 µM) | Cell viability (Vero [7]): 100%; Cell viability (Vero [8]): 24%; Cell viability (Vero [9]): 30% |
| O=C1CSC(c2cccc(O)c2)N1CCN1CCCCC1 (centres undefined) | 100 | 100 | 100 | 100 | 100 | 100 | 67 (≈ 219 µM) | 67 (≈ 219 µM) | > 400 | > 400 | 100 (≈ 326 µM) | 100 (≈ 326 µM) | 33.5 (≈ 109 µM) | 33.5 (≈ 109 µM) | 81 (≈ 264 µM) | 81 (≈ 264 µM) | > 400 | > 400 | 100 (≈ 326 µM) | 100 (≈ 326 µM) | Cell viability (Vero [7]): 60%; Cell viability (Vero [8]): 13%; Cell viability (Vero [9]): 11% |
| O=C1CSC(c2ccc(O)cc2)N1CCN1CCCCC1 (centres undefined) | 100 | 100 | 96 | 94 | 87 | 76 | 100 (≈ 326 µM) | 100 (≈ 326 µM) | 50 (≈ 163 µM) | 50 (≈ 163 µM) | 100 (≈ 326 µM) | 100 (≈ 326 µM) | 25 (≈ 81.6 µM) | 25 (≈ 81.6 µM) | 100 (≈ 326 µM) | 100 (≈ 326 µM) | 50 (≈ 163 µM) | 50 (≈ 163 µM) | 100 (≈ 326 µM) | 100 (≈ 326 µM) | Cell viability (Vero [7]): 57%; Cell viability (Vero [8]): 12%; Cell viability (Vero [9]): 10% |
| COc1cccc(C2SCC(=O)N2CCN2CCCCC2)c1 (centres undefined) | 100 | 97 | 90 | 84 | 66 | 57 | 100 (≈ 312 µM) | 100 (≈ 312 µM) | > 400 | > 400 | 100 (≈ 312 µM) | 100 (≈ 312 µM) | 33.5 (≈ 105 µM) | 33.5 (≈ 105 µM) | 100 (≈ 312 µM) | 100 (≈ 312 µM) | > 400 | > 400 | 100 (≈ 312 µM) | 100 (≈ 312 µM) | Cell viability (Vero [7]): 19%; Cell viability (Vero [8]): 11%; Cell viability (Vero [9]): 6% |
| Cc1ccc(C2SCC(=O)N2CCN2CCCCC2)cc1 (centres undefined) | 100 | 100 | 100 | 100 | 85 | 51 | 100 (≈ 328 µM) | 100 (≈ 328 µM) | 100 (≈ 328 µM) | 100 (≈ 328 µM) | 66 (≈ 217 µM) | 66 (≈ 217 µM) | 37.5 (≈ 123 µM) | 37.5 (≈ 123 µM) | 62 (≈ 204 µM) | 62 (≈ 204 µM) | 50 (≈ 164 µM) | 50 (≈ 164 µM) | 100 (≈ 328 µM) | 100 (≈ 328 µM) | Cell viability (Vero [7]): 17%; Cell viability (Vero [8]): 13%; Cell viability (Vero [9]): 12% |
| O=C1CSC(c2c(Cl)cccc2Cl)N1CCN1CCCCC1 (centres undefined) | 100 | 100 | 100 | 76 | 75 | 32 | 100 (≈ 278 µM) | 100 (≈ 278 µM) | 50 (≈ 139 µM) | 50 (≈ 139 µM) | 200 (≈ 557 µM) | 200 (≈ 557 µM) | 30 (≈ 83.5 µM) | 30 (≈ 83.5 µM) | 75 (≈ 209 µM) | 75 (≈ 209 µM) | 50 (≈ 139 µM) | 50 (≈ 139 µM) | 200 (≈ 557 µM) | 200 (≈ 557 µM) | Cell viability (Vero [7]): 11%; Cell viability (Vero [8]): 10%; Cell viability (Vero [9]): 7% |
| OC(Cn1cncn1)(Cn1cncn1)c1ccc(F)cc1F [FLUCONAZOLE] |  |  |  |  |  |  | 1 (≈ 3.27 µM) | 1 (≈ 3.27 µM) | 8 (≈ 26.1 µM) | 8 (≈ 26.1 µM) | 1 (≈ 3.27 µM) | 1 (≈ 3.27 µM) | 26.5 (≈ 86.5 µM) | 26.5 (≈ 86.5 µM) | 1 (≈ 3.27 µM) | 1 (≈ 3.27 µM) | 1 (≈ 3.27 µM) | 1 (≈ 3.27 µM) | 16 (≈ 52.2 µM) | 16 (≈ 52.2 µM) |  |
